Paper PMC6331719 (The EMBO Journal, 2018)

What was measured:
CFTR (Caco‐2 cells) = test: Ussing chamber, CFTR-dependent Cl- secretion in Caco-2 cells; assay type: cell-based, human; conditions: for Protection against P31–43-mediated reduction of chloride current: pre-incubation up to 20 min, VX-770 10 μM, Vrx-532 20 μM
Method in brief: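 Caco-2 or T84 monolayers grown on 0.4-μm Transwells to 800–1,200 Ω cm2, then mounted in Ussing chambers. Ringer both sides, 37°C, gassed with 95% O2/5% CO2. Cells pretreated 3 h with peptides (20 μg/ml) or PT gliadin (500 μg/ml), or given bath peptides (100 μM, 3–5 min) after 100 μM amiloride. VX-770 10 μM for 5 min. Forskolin 20 μM; peak CFTRinh172-sensitive Isc.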

[1] = tested on: CFTR (Caco-2 and T84 cells); test: Iodide efflux by SPQ in intestinal epithelial cells; assay type: cell-based, human; conditions: 20 min pre-treatment with potentiator, n = 3
CFTR [2] = test: Co-immunoprecipitation of CFTR with biotinylated peptide, Caco-2 cells; assay type: binding, human; conditions: short pre-incubation, Caco-2
CFTR [3] = test: Proximity ligation assay CFTR / P31–43, Caco-2 cells; assay type: binding, human; conditions: short pre-incubation
Method in brief: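 Caco-2 cells were pre-incubated up to 20 min with VX-770 (10 μM), then exposed to P31–43. Cells were fixed in 4% PFA for 15 min at room temperature and blocked with 0.1% Triton X-100/0.5% BSA. Primary antibodies were applied overnight at 4°C and Duolink probes (1:5) for 1 h at 37°C. Ligation, rolling-circle amplification, red detection and DAPI counterstain followed.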

TG2 = TG2 activity and TG2-catalysed crosslinking in Caco-2 cells; assay type: cell-based, human; conditions: Caco-2, Ca2+ pulse, BAP incorporation
TG2 and CFTR = test: Co-immunoprecipitation of TG2 and CFTR, Caco-2 cells; assay type: cell-based, human; conditions: Caco-2, pre-treatment
Caco‐2 cells [4] = test: Epithelial stress / innate immune markers by immunoblot, Caco-2 cells; assay type: cell-based, human
CFTR (Caco-2 cells) = test: CFTR stability, ubiquitination and plasma membrane level, Caco-2 cells; assay type: cell-based, human; conditions: Caco-2, pre-incubation with potentiator, 24 h
Method in brief: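 Caco-2 cells homogenised and spun at 2,300 × g for 15 min, then 16,000 × g for 1 h at 4°C. The membrane pellet was solubilised in Tris–HCl pH 7.4/EDTA buffer with 1% Triton X-100 and spun at 60,000 × g for 1 h to give the plasma-membrane fraction. Fraction used for IP or immunoblot against CFTR, ubiquitin, CHIP and related markers. Potentiator VX-770 at 10 μM.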

Caco‐2 cells [5] = test: F-actin confocal staining, Caco-2 cells; assay type: cell-based, human; conditions: Caco-2, 24 h, VX-770
IL‐15 (Caco‐2 cells) [6] = test: IL-15 production; assay type: cell-based, human; conditions: Caco-2, VX-770 pre-treatment, P < 0.001
Caco‐2CFTR‐KO cells = test: IL-15 production and ERK1/2 phosphorylation, Caco-2 CFTR-KO cells; assay type: cell-based, human
Caco‐2 cells [7] = test: Endosomal trafficking markers, Caco-2 cells; assay type: cell-based, human; conditions: for Protection from P31–43 effects on BECN1, hVps34, UVRAG, Rab5, Rab7: Caco-2, pre-incubation with potentiator
Method in brief: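 Endosomal fractions isolated from treated and untreated Caco-2 cells. Rab5 and Rab7 immunoblotted, with EEA-1 as loading control. Densitometry reported as mean ± SD of triplicate independent experiments. Potentiator VX-770 used at 10 μM.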

[8] = tested on: CFTR (small intestine, BALB/c mice); test: Ussing chamber, small intestine of BALB/c mice; assay type: in vivo, mouse; conditions: VX-770 i.p. 15 min prior to gliadin, 4 weeks
Method in brief: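 BALB/c mice on a gluten-free diet for ≥3 generations were given oral gliadin (5 mg daily for 1 week, then thrice weekly for 3 weeks) ± VX-770; n = 10 per group. Small intestine tissue was mounted in Ussing chambers with identical Ringer on both sides, at 37°C, stirred and gassed with 95% O2/5% CO2.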

BALB/c mice = test: Intestinal permeability; assay type: in vivo, mouse; conditions: VX-770 i.p. prior to gliadin, 4 weeks
Method in brief: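 BALB/c mice kept ≥3 generations on a gluten-free diet were gavaged with gliadin (5 mg daily for 1 week, then thrice weekly for 3 weeks) ± intraperitoneal VX-770 15 min before; n = 10 per group. FITC-D4000 (600 mg/kg) was gavaged, and cardiac blood taken 1 h later. Plasma was diluted 1:1 in PBS and read at ex 485/em 528 nm against standards (50–0.312 μg/ml). Values are means ± SD of triplicate pooled samples.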

[9] = tested on: BALB/c mice small intestine; test: Small intestine transcript levels, BALB/c mice; assay type: in vivo, mouse; conditions: VX-770 i.p. prior to gliadin
[10] = tested on: BALB/c mice small intestine; test: Small intestine cytokine protein levels; assay type: in vivo, mouse; conditions: VX-770 i.p. prior to gliadin
Method in brief: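 BALB/c mice kept gluten-free for at least three generations, 10 weeks old, at least 10 per group. Oral gliadin or vehicle for 4 weeks (5 mg daily for 1 week, then thrice weekly for 3 weeks). Small-intestine homogenates assayed for IL-10 and TGF-β by ELISA, read in triplicate at 450 nm. Values normalised to Bradford protein.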

[11] = tested on: BALB/c mice small intestine; test: Small intestine protein markers; assay type: in vivo, mouse; conditions: VX-770 i.p. prior to gliadin
NOD mice = test: Gliadin-challenged NOD mice; assay type: in vivo, mouse; conditions: gliadin after diabetes onset, VX-770 i.p.
Method in brief: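 Female NOD mice with diabetes (blood glucose > 250 mg/dl, monitored weekly) were used at 12–13 weeks. They were challenged orally with gliadin for 4 consecutive weeks. VX-770 was given intraperitoneally 15 min before each challenge. n = 10 mice per group.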

NOD‐DQ8 mice = test: Gliadin-challenged NOD-DQ8 mice; assay type: in vivo, mouse; conditions: gliadin 4 weeks, VX-770 i.p.
Method in brief: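 NOD.[…] AB0null mice expressing HLA-DQ8 (congenic NOD background), 10 per group. Oral gliadin or vehicle for 4 weeks: 5 mg daily for 1 week, then 5 mg thrice weekly for 3 weeks. VX-770 given intraperitoneally 15 min before each gliadin challenge.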

celiac PBMC [12] = test: Caco-2 / celiac PBMC bidimensional co-culture, cytokine release; assay type: cell-based, human; conditions: VX-770, P < 0.01
celiac PBMC [13] = test: Caco-2 CFTR-KO / celiac PBMC co-culture, cytokine release; assay type: cell-based, human; conditions: VX-770, P31–43 and P57–68 challenge
IL‐15 (Caco‐2 cells) [14] = test: IL-15 in lower compartment of bidimensional culture; assay type: cell-based, human; conditions: VX-770, P < 0.001 vs. peptide combination
wild‐type mouse CFTR = conditions: ref Cui & McCarty, 2015; Cui et al, 2016; Zeng et al, 2017; cited from earlier work
[15] = tested on: duodenal biopsies from CD patients; test: Duodenal biopsies from CD patients, CD3+CD25+ cells in lamina propria; assay type: cell-based, human; conditions: Vrx-532 20 μM, 3 h pre-incubation

CC(C)(C)c1cc(C(C)(C)C)c(NC(=O)c2c[nH]c3ccccc3c2=O)cc1O [VX‐770]
Effect of VX-770 on chloride current when added after P31–43 (CFTR (Caco‐2 cells); P31–43 100 μM then VX-770 10 μM then Fsk): poorly active | Protection against P31–43-mediated reduction of chloride current (CFTR (Caco‐2 cells)): prevented | Protection of iodide efflux against P31–43 [1]: protecting intestinal epithelial cells against P31–43‐mediated CFTR inhibition | Effect of VX-770 on P31–43 interaction with CFTR (co-immunoprecipitation) (CFTR [2]): abolished the interaction of P31–43 with CFTR | Effect of VX-770 on P31–43 interaction with CFTR (proximity ligation assay) (CFTR [3]): abolished the interaction of P31–43 with CFTR | Effect on TG2-mediated transamidation reactions itself (TG2): no impact on TG2‐mediated transamidation reactions | Prevention of P31–43-induced TG2–CFTR interaction (TG2 and CFTR): abolished the P31–43‐induced interaction of TG2 and CFTR | Prevention of P31–43-induced NF-κB p65 translocation, NLRP3 expression, caspase-1 cleavage (Caco‐2 cells [4]; Caco-2, VX-770): prevented additional pro‐inflammatory P31–43 effects | Protection from P31–43-induced epithelial stress (PPARγ, phERK1/2, HSP70) (Caco‐2 cells [4]; Caco-2, pre-incubation with VX-770): protected Caco‐2 cells from signs of P31–43‐induced epithelial stress | Prevention of P31–43 effects on CFTR stability / plasma membrane level (CFTR (Caco-2 cells)): prevented | Formation of F-actin stress fibers induced by P31–43 (Caco‐2 cells [5]): negated the capacity of P31–43 to induce the formation of F‐actin stress fibers | P31–43-induced IL-15 production (IL‐15 (Caco‐2 cells) [6]): prevented the P31–43‐induced production of IL‐15 | IL-15 expression and ERK1/2 phosphorylation in CFTR-KO cells (Caco‐2CFTR‐KO cells): failed to modulate both IL‐15 expression and ERK1/2 phosphorylation in Caco‐2CFTR‐KO cells | P31–43-mediated increase in CD71 cell surface expression (Caco‐2 cells [7]; Caco-2): blocked the P31–43‐mediated increase in the cell surface expression of transferrin receptor | Protection from P31–43 effects on BECN1, hVps34, UVRAG, Rab5, Rab7 (Caco‐2 cells [7]): counteracted | P31–43-induced CD71–SIgA interaction (Caco‐2 cells [7]; Caco-2 pre-incubated with SIgA 1 h at 4°C): abrogated the ability of P31–43 to increase the interaction of CD71 with SIgA | CFTR function and protein expression, gliadin-sensitive mice [8]: prevented the gliadin‐induced decrease in CFTR function (Fig 5A) and protein expression | Intestinal permeability (BALB/c mice): prevented the gliadin‐induced increase in intestinal permeability | Rorc and Tbet [9]: downregulated upon VX‐770 treatment | IL-10 and TGF-β production [10]: improved IL‐10 and TGF‐β production | IL-21 expression [10]: inhibited the gliadin‐induced expression of IL‐21 | IL-15, IL-17A and IFN-γ mRNA and protein ([10]; P < 0.001): prevented the gliadin‐induced upregulation of IL‐15, IL‐17A, and IFN‐γ mRNA | NKG2D upregulation on intraepithelial lymphocytes [11]: counteracted | NLRP3 expression [11]: counteracted gliadin‐induced NLRP3 expression | TG2 protein levels [11]: opposed the ability of gliadin to increase TG2 protein levels | NHERF-1 depletion ([11]; 4 weeks): abrogated the depletion of NHERF‐1 | Protective effects in NOD mice (NOD mice): protective effects of VX‐770 were confirmed in NOD mice | Protective effects in NOD-DQ8 mice (NOD‐DQ8 mice): in NOD‐DQ8 mice as well | IL-10 levels (celiac PBMC [12]): increased IL‐10 levels | Prevention of IFN-γ production (celiac PBMC [12]): prevented the production of IFN‐γ by PT gliadin or peptide combination | Prevention of IFN-γ production with Caco-2 CFTR-KO (celiac PBMC [13]): failed to prevent the production of IFN‐γ by celiac PBMC | Prevention of IL-15 accumulation (IL‐15 (Caco‐2 cells) [14]): prevented by VX‐770 | Potentiation of wild-type mouse CFTR channel function (wild‐type mouse CFTR): potentiate the ion channel function of wild‐type mouse CFTR

Cc1ccc(O)c(-c2cc(-c3ccccc3)n[nH]2)c1 [Vrx‐532]
Protection against P31–43-mediated reduction of chloride current (CFTR (Caco‐2 cells)): prevented | Protection of iodide efflux against P31–43 [1]: protecting intestinal epithelial cells against P31–43‐mediated CFTR inhibition | Prevention of P31–43 effects on CFTR stability / plasma membrane level (CFTR (Caco-2 cells)): prevented | Protection from P31–43 effects on BECN1, hVps34, UVRAG, Rab5, Rab7 (Caco‐2 cells [7]): counteracted | Abrogation of gliadin-peptide-induced CD3+CD25+ cell increase [15]: highly effective in abrogating these effects of gliadin peptides
